In ChEMBL document CHEMBL1139543, “Antineoplastic agents. 445. Synthesis and evaluation of structural modifications of (Z)- and (E)-combretastatin A-41” (J Med Chem, 2005):
Converted amounts (≈) assume the structure as drawn.

Experiments:
[1] = test system: SW-1736; experiment: Growth inhibition against human thyroid cell line( SW 1736); type: functional
[2] = test system: NCI-H460; experiment: Growth inhibition against human lung-NSC NCI-H460 cell line; type: functional
[3] = test system: DU-145; experiment: Growth inhibition against human prostate cell line (DU-145); type: functional
[4] = test system: P388; experiment: Effective dose against murine P388 leukemia cell line; type: functional; conditions: Mus musculus, read-out: ED50 (the source's name)
[5] = test system: BXPC-3; experiment: Growth inhibition against human pancreas carcinoma cell line (BxPC-3); type: functional
[6] = biological target: Tubulin beta-1 chain (Homo sapiens, UniProt Q9H4B7); experiment: Inhibition of tubulin polymerization upon incubation for 20 min at 30 degree C
Chain of Tubulin beta-1 chain (Q9H4B7 whole entry): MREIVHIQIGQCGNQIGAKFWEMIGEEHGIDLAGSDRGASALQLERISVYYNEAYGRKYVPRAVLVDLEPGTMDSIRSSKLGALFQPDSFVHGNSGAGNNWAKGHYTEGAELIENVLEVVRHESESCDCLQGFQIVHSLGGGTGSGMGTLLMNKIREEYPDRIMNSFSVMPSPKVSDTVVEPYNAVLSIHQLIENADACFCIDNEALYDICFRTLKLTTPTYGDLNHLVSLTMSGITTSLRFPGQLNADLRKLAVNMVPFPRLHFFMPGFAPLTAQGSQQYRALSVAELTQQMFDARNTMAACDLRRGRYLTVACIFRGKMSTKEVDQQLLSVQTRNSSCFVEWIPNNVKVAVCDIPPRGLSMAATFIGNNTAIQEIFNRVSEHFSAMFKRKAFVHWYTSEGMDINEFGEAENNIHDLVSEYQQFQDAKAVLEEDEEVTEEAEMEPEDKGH
Outline: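 Purified tubulin at 10 µM (1.0 mg/mL) in 0.8 M monosodium glutamate, pH 6.6, with 4% (v/v) DMSO and varying compound concentrations. Preincubated 15 min at 37 °C, chilled on ice, then GTP (0.4 mM) added. Warmed from 0 °C to 30 °C, and assembly followed 20 min by turbidity at 350 nm. IC50 interpolated; at least two determinations; SD reported.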

[7] = test system: SK-N-SH; experiment: Growth inhibition against human neuroblastoma cell line (SK-N-SH); type: functional
[8] = test system: FaDu; experiment: Growth inhibition against human pharynx FADU cell line; type: functional
[9] = test system: Neisseria gonorrhoeae; experiment: Minimum inhibitory concentration against Neisseria gonorrhoeae was determined in the disk diffusion assay; value ranges from 12.5-25 ug/disk; type: functional
[10] = test system: Neisseria gonorrhoeae; experiment: Minimum inhibitory concentration against Neisseria gonorrhoeae was determined in the disk diffusion assay; value ranges from 50-100 ug/disk; type: functional
[11] = test system: Enterococcus faecalis; experiment: Minimum inhibitory concentration against Enterococcus faecalis was determined in the disk diffusion assay value ranges from 50-100 ug/disk; type: functional
[12] = test system: Staphylococcus aureus; experiment: Minimum inhibitory concentration against Staphylococcus aureus was determined in the disk diffusion assay; value ranges from 25-50 ug/disk; type: functional
[13] = test system: Micrococcus luteus; experiment: Minimum inhibitory concentration against Micrococcus luteus was determined in the disk diffusion assay; type: functional
[14] = test system: Micrococcus luteus; experiment: Minimum inhibitory concentration against Micrococcus luteus was determined in the disk diffusion assay; value ranges from 12.5-25 ug/disk; type: functional
[15] = test system: Staphylococcus aureus; experiment: Minimum inhibitory concentration against Staphylococcus aureus was determined in the disk diffusion assay; value ranges from 50-100 ug/disk; type: functional

Row | SMILES | GI50 [1] | GI50 [2] | GI50 [3] | EC50 [4] | GI50 [5] | IC50 [6] | GI50 [7] | GI50 [8] | MIC [9] | MIC [10] | MIC [11] | MIC [12] | MIC [13] | MIC [14] | MIC [15]
1 | COc1ccc(/C=C\c2cc(OC)c(OC)c(OC)c2)cc1Br | 0.034 µg/mL (≈ 0.0897 µM) | 0.033 µg/mL (≈ 0.087 µM) | 0.027 µg/mL (≈ 0.0712 µM) | 0.16 µg/mL (≈ 0.422 µM) | 0.007 µg/mL (≈ 0.0185 µM) | 1.1 µM | 0.002 µg/mL (≈ 0.00527 µM) | 0.0058 µg/mL (≈ 0.0153 µM) |  |  |  |  |  |  | 
2 | COc1ccc(/C=C\c2cc(OC)c(O)c(OC)c2)cc1O | 3.4 µg/mL (≈ 11.2 µM) | 0.74 µg/mL (≈ 2.45 µM) | 0.17 µg/mL (≈ 0.562 µM) | 0.25 µg/mL (≈ 0.827 µM) | > 4 µg/mL |  | 0.19 µg/mL (≈ 0.628 µM) | 0.23 µg/mL (≈ 0.761 µM) | 25 ug/disk |  |  |  |  |  | 
3 | COc1ccc(/C=C/c2cc(OC)c(OC)c(OC)c2)cc1[N+](=O)[O-] | 2.8 µg/mL (≈ 8.11 µM) |  | > 10 µg/mL | > 10 µg/mL | > 10 µg/mL |  | 7.3 µg/mL (≈ 21.1 µM) | 3.8 µg/mL (≈ 11 µM) |  |  |  |  |  |  | 
4 | COc1ccc(/C=C\c2cc(OC)c(OC)c(OC)c2)cc1OCCO | 0.28 µg/mL (≈ 0.777 µM) | 0.14 µg/mL (≈ 0.388 µM) | 0.32 µg/mL (≈ 0.888 µM) | 0.195 µg/mL (≈ 0.541 µM) | 0.045 µg/mL (≈ 0.125 µM) | 2.8 µM | 0.028 µg/mL (≈ 0.0777 µM) | 0.069 µg/mL (≈ 0.191 µM) |  | 100 ug/disk |  |  |  |  | 
5 | COc1ccc(/C=C/c2cc(OC)c(OC)c(OC)c2)cc1Br | 10.8 µg/mL (≈ 28.5 µM) | 0.36 µg/mL (≈ 0.949 µM) | 0.46 µg/mL (≈ 1.21 µM) | 3.08 µg/mL (≈ 8.12 µM) | 0.34 µg/mL (≈ 0.897 µM) | 31 µM | 0.4 µg/mL (≈ 1.05 µM) | 11.4 µg/mL (≈ 30.1 µM) |  |  |  |  |  |  | 
6 | COc1ccc(/C=C/c2cc(OC)c(OC)c(OC)c2)cc1OCCCO | 11.6 µg/mL (≈ 31 µM) | > 10 µg/mL | 4.5 µg/mL (≈ 12 µM) | 6.8 µg/mL (≈ 18.2 µM) | > 10 µg/mL |  | 8.1 µg/mL (≈ 21.6 µM) | 2.3 µg/mL (≈ 6.14 µM) |  |  |  |  |  |  | 
7 | COc1ccc(/C=C\c2cc(OC)c(OC)c(OC)c2)cc1OC(=O)N(CCCl)CCCl | 0.72 µg/mL (≈ 1.49 µM) | 0.37 µg/mL (≈ 0.764 µM) | 0.31 µg/mL (≈ 0.64 µM) | 0.074 µg/mL (≈ 0.153 µM) | 2.8 µg/mL (≈ 5.78 µM) | > 40 µM | 0.14 µg/mL (≈ 0.289 µM) | 0.15 µg/mL (≈ 0.31 µM) |  |  |  |  |  |  | 
8 | CCN(CC)CCOc1cc(/C=C\c2cc(OC)c(OC)c(OC)c2)ccc1OC.Cl | 1.1 µg/mL | 3.3 µg/mL | 3.4 µg/mL | 0.255 µg/mL | > 10 µg/mL | > 40 µM | 1.5 µg/mL | 1.1 µg/mL |  | 100 ug/disk | 100 ug/disk | 50 ug/disk | <6.25 ug/disk |  | 
9 | COc1ccc(/C=C\c2cc(OC)c(OC)c(OC)c2)cc1OCCn1ccnc1.Cl | 1.5 µg/mL | 0.56 µg/mL | 1.5 µg/mL | 19 µg/mL | 0.82 µg/mL | 7.6 µM | 0.31 µg/mL | 0.67 µg/mL |  | 100 ug/disk |  |  |  | 25 ug/disk | 
10 | COc1ccc(/C=C\c2cc(OC)c(OC)c(OC)c2)cc1OCCN1CCN(C)CC1.Cl.Cl | > 10 µg/mL | 3.4 µg/mL | 4.1 µg/mL | 1.6 µg/mL | > 10 µg/mL | > 40 µM | 2.8 µg/mL | 2.9 µg/mL |  |  |  |  |  |  | 
11 | COc1ccc(/C=C\c2cc(OC)c(OC)c(OC)c2)cc1OCCN1CCCC1.Cl | 0.6 µg/mL | 0.34 µg/mL | 0.35 µg/mL | 0.421 µg/mL | 2 µg/mL | > 40 µM | 0.22 µg/mL | 0.49 µg/mL |  |  |  |  |  | 25 ug/disk | 100 ug/disk
12 | COc1ccc(/C=C\c2cc(OC)c(OC)c(OC)c2)cc1OCCN1CCCCC1.Cl | 5.1 µg/mL | 3.3 µg/mL | 3.4 µg/mL | 0.348 µg/mL | > 10 µg/mL | > 40 µM | 1.6 µg/mL | 4.2 µg/mL |  |  |  |  |  |  | 
13 | COc1ccc(/C=C\c2cc(OC)c(OC)c(OC)c2)cc1N | 0.0008 µg/mL (≈ 0.00254 µM) | 0.00033 µg/mL (≈ 0.00105 µM) | 0.00033 µg/mL (≈ 0.00105 µM) | > 0.01 µg/mL | 0.00043 µg/mL (≈ 0.00136 µM) |  | 0.00023 µg/mL (≈ 0.000729 µM) | 0.00053 µg/mL (≈ 0.00168 µM) |  |  |  |  |  |  | 
